Laboratory results reported in ChEMBL document CHEMBL1212809, “Rapid behavior-based identification of neuroactive small molecules in the zebrafish” (Nat Chem Biol, 2010).
Active and inactive are the calls of the source. The calls are words filed in the database; no cut-off is given here.

Key:
[1] = species on record: Danio rerio; experiment: Modulation of neurological behavior in zebrafish assessed as prolongation of high intensity light-induced motor response at 10 to 100 uM by photomotor response assay; format: functional, organism-based
Procedure, shortened: (§1)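 Zebrafish embryos were raised in E3 medium buffered with 10 mM HEPES, in the dark at 28 °C. At 28 hpf, 8–10 per well went into 96-well plates, held dark at 25 °C for chemical treatment. For each well, 1000 video frames were recorded at 33 fps, with light stimuli. A motion index was computed from frame-to-frame pixel-intensity differences. Q1 and Q3 of this index over seven time periods gave fourteen pseudo z-scores versus control wells.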

[2] = species on record: Danio rerio; experiment: Anxiolytic activity in zebrafish assessed as decrease in high intensity light-induced motor behavior at 10 to 100 uM by photomotor response assay; format: functional, organism-based
Procedure, shortened: (§2)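 Embryos raised in HEPES (10 mM)-buffered E3 in the dark at 28 °C, then distributed at 28 hpf in groups of 8–10 per well of 96-well plates in E3 and held in the dark at 25 °C for chemical exposure. Light pulses were delivered while 1000 video frames were recorded at 33 fps. Motion index quartiles (Q1, Q3) in seven time periods were converted to pseudo z-scores against control wells.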

[3] = species on record: Danio rerio; experiment: Anxiolytic activity in zebrafish assessed as decrease in high intensity light-induced motor behavior at <10 uM by photomotor response assay; format: functional, organism-based; procedure, shortened: as §2
[4] = species on record: Danio rerio; experiment: Modulation of neurological behavior in zebrafish assessed as effect on touch response by high-throughput screening; format: functional, organism-based
Procedure, shortened: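 Zebrafish embryos were raised in E3 medium buffered with 10 mM HEPES, in the dark at 28 °C. At 28 hpf, groups of 8–10 were placed in 96-well plates, then kept dark at 25 °C during chemical treatment. After the photomotor assay, each animal was touched with a fine plastic probe and observed under a dissecting microscope. Wells were scored normal, toxic, sedative (no touch response but healthy heartbeat and circulation) or other.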

[5] = species on record: Danio rerio; experiment: Modulation of neurological behavior in zebrafish assessed as prolongation of high intensity light-induced motor response at < 10 uM by photomotor response assay; format: functional, organism-based; procedure, shortened: as §1
[6] = molecular target: T1, Acetylcholinesterase (Homo sapiens, UniProt P22303); experiment: Inhibition of AChE
[7] = molecular target: T1, Acetylcholinesterase; experiment: Inhibition of AChE at 10 uM
[8] = molecular target: Acetylcholinesterase (Danio rerio, UniProt Q9DDE3); experiment: Inhibition of AChE in zebrafish embryo
[9] = Inhibition of MAO at 10 uM by plate-reader assay
[10] = species on record: Danio rerio; experiment: Psychostimulant activity in zebrafish assessed as increase in high intensity light-induced motor response at 10 to 100 uM by photomotor response assay; format: functional, organism-based; procedure, shortened: as §1
[11] = species on record: Danio rerio; experiment: Psychostimulant activity in zebrafish assessed as increase in high intensity light-induced motor response at < 10 uM by photomotor response assay; format: functional, organism-based; procedure, shortened: as §1
[12] = species on record: Danio rerio; experiment: Toxicity in zebrafish assessed as mortality at 100 uM; format: organism-based; details: in vivo
Procedure, shortened: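 Embryos were treated in 96-well plates, 8–10 per well, then scored after the photomotor assay under a dissecting microscope. Scoring covered developmental retardation, morphological defects, heart morphology, rate and circulation, response to touch with a fine plastic probe, and overall appearance. Wells were classed as normal, toxic, sedative or other.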

[13] = species on record: Danio rerio; experiment: Modulation of neurological behavior in zebrafish assessed as robist increase in high intensity light-induced motor response at 10 to 100 uM by photomotor response assay; format: functional, organism-based; procedure, shortened: as §2
[14] = species on record: Danio rerio; experiment: Modulation of neurological behavior in zebrafish assessed as robist increase in high intensity light-induced motor response at < 10 uM by photomotor response assay; format: functional, organism-based; procedure, shortened: as §2
[15] = Inhibition of MAO by plate-reader assay
[16] = Ratio of pargyline IC50 to compound IC50 for MAO

T1 sequence (P22303 whole entry): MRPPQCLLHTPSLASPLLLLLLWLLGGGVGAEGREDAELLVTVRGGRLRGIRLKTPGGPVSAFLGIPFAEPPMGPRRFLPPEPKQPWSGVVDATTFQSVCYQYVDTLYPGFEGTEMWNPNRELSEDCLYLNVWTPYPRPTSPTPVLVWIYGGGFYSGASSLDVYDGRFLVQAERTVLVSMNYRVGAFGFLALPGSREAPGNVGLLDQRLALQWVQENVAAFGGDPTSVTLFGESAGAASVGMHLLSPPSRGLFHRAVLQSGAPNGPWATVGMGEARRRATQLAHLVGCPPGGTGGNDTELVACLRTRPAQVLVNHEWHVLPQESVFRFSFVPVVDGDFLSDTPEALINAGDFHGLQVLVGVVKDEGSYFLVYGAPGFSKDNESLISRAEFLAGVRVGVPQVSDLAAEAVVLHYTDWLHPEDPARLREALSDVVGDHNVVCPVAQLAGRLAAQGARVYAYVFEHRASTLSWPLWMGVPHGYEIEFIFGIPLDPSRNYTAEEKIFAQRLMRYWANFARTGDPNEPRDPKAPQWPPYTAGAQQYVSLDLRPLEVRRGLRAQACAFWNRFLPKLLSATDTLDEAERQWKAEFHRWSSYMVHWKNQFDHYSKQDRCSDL
Chain of Acetylcholinesterase (Danio rerio, UniProt Q9DDE3) (Q9DDE3 whole entry): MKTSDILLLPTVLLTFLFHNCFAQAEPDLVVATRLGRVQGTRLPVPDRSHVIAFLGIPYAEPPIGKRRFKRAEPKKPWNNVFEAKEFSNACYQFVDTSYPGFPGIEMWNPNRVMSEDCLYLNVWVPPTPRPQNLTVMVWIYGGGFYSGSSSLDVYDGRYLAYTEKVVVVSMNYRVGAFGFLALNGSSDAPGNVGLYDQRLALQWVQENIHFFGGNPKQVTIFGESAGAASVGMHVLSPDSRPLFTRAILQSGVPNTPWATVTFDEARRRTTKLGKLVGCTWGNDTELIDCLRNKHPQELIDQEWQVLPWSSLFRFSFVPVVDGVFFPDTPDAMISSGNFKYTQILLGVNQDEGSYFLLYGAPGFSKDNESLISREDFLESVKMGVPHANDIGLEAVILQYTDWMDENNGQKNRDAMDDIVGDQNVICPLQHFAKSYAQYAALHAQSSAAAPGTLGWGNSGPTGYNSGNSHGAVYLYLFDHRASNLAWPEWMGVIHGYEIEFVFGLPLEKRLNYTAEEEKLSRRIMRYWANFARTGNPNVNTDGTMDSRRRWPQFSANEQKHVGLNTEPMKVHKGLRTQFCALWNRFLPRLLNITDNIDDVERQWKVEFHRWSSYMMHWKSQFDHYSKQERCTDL

In the case of `CN1[C@@H]2CC[C@H]1C[C@@H](OC(=O)C(CO)c1ccccc1)C2` (some centres undefined), the Activity [1] is reported as “Active”.
In the case of `CN1C(=O)CN=C(c2ccccc2)c2cc(Cl)ccc21`, the inhibition [2] is reported as “Active”, the inhibition [3] is reported as “inactive” and the Activity [4] is reported as “Active”.
For `CNC[C@H](O)c1ccc(O)c(O)c1`, the Activity [4] was “Active”.
In the case of `CN1CCc2cccc3c2[C@H]1Cc1ccc(O)c(O)c1-3`, the Activity [1] is reported as “Active”, the Activity [5] is reported as “inactive” and the Activity [4] is reported as “Active”.
With `O=C(CCCN1C(=O)c2ccccc2C1=O)N1CCCCCC1` the Activity [4] was “Active” and the IC50 [6] was 500 nM.
For `C#CCN(C)Cc1ccccc1`, the Activity [4] was “Active”.
For `CNC(=O)Oc1ccc2c(c1)[C@]1(C)CCN(C)[C@@H]1N2C`, the Activity [4] was “Active”.
In the case of `O=C1c2ccccc2-c2nc3ncnn3c(-c3ccccc3Cl)c21`, the Activity [4] is reported as “Active”, the inhibition [7] is reported as “inactive” and the IC50 [8] is reported as 500 nM.
For `CC(=O)CC(c1ccccc1)c1c(O)c2ccccc2oc1=O` (centres undefined), the Activity [4] was “Active” and the inhibition [9] was “inactive”.
With `Cc1cc2c(OCC(CNC(C)(C)C)OC(=O)c3ccccc3)cccc2[nH]1` (centres undefined) the Activity [1] was “Active”.
In the case of `CC(C)NCC(O)c1ccc(O)c(O)c1` (centres undefined), the Activity [10] is reported as “Active”, the Activity [11] is reported as “inactive” and the Activity [3] is reported as “inactive”. For the same compound, the Activity [4] was “Active”.
With `C[C@]12CC[C@H](O)C[C@H]1CC[C@@H]1[C@@H]2CC[C@]2(C)[C@@H](C3=CC(=O)OC3)CC[C@]12O` [DIGITOXIGENIN] the Activity [12] was “Toxic” and the Activity [4] was “Active”.
For `CC(C)(C)NCC(O)c1cc(Cl)c(N)c(Cl)c1` (centres undefined), the Activity [4] was “Active”.
With `O=C(Oc1ccc2c3c(c(=O)oc2c1)CCCC3)c1ccccc1` the Activity [4] was “Active”.
For `O=[N+]([O-])c1ccc2nc(N3CCNCC3)ccc2c1`, the Activity [13] was “Active”, the Activity [14] was “inactive” and the Activity [4] was “Active”.
`CC(C)(C)OC(=O)NCCC(=O)Oc1cc2oc(=O)c3c(c2cc1Cl)CCCC3` gave an IC50 [15] of 10000 nM and a Ratio IC50 [16] of 100.
`O=C(CNC(=O)OCc1ccccc1)Oc1cc2oc(=O)c3c(c2cc1Cl)CCC3` showed an inhibition [9] of 0% and a Ratio IC50 [16] of 100.
In the case of `C[n+]1ccccc1C=NO`, the Activity [1] is reported as “Active”.
Compound `CC(C)(C)OC(=O)NCC(=O)Oc1cc2oc(=O)c3c(c2cc1Cl)CCC3` has an IC50 [15] of 500 nM and a Ratio IC50 [16] of 100.
Work on `CC(C)(C)OC(=O)NCCC(=O)Oc1cc2oc(=O)c3c(c2cc1Cl)CCC3` yielded an IC50 [15] of 1000 nM and a Ratio IC50 [16] of 100.
For `COC(=O)c1ccc(COc2cc(C)ccc2C(=O)Oc2ccc3c4c(c(=O)oc3c2)CCCC4)o1`, the Ratio IC50 [16] was 100.
